# Measurements taken from ChEMBL document CHEMBL1123591, “Synthetic analogues of tetrahydrobiopterin with cofactor activity for aromatic amino acid hydroxylases” (1987).
# How the values were obtained:
# [1] = test system: dihydropteridine reductase; assay: Tested in isolated enzyme assay for its cofactor activity against dihydropteridine reductase expressed as Michaelis-Menten constant (calculated in the presence of platinum catalyst)
# [2] = target: T1, Phenylalanine-4-hydroxylase (Rattus norvegicus) (UniProt P04176); assay: Tested in isolated enzyme assay for its cofactor activity against phenylalanine hydroxylase (isolated from rat liver) expressed as relative velocity
# T1 sequence (whole entry): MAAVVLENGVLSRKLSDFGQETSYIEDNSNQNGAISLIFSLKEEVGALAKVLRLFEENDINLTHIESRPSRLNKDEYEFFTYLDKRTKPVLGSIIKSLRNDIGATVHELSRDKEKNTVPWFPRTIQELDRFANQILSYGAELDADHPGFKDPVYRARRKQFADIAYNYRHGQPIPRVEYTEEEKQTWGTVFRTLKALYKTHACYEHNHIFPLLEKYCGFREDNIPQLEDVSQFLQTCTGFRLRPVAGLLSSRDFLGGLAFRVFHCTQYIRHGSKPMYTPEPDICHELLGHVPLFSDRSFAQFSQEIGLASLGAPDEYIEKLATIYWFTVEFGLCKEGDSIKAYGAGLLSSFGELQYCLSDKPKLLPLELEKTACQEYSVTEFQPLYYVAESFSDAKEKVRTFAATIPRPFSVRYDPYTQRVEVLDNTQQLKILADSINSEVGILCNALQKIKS
# Summary of the method: (§1)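 Phenylalanine hydroxylase was isolated from rat liver and purified on phenyl-Sepharose. Tyrosine formed was quantified by liquid chromatography with fluorescence detection, and velocities were expressed relative to tetrahydrobiopterin.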
# [3] = target: T2, Tryptophan 5-hydroxylase 1 (Rattus norvegicus) (UniProt P09810); assay: Tested in isolated enzyme assay for its cofactor activity against tryptophan hydroxylase (isolated from rat brain stem) expressed as relative velocity
# T2 sequence (whole entry): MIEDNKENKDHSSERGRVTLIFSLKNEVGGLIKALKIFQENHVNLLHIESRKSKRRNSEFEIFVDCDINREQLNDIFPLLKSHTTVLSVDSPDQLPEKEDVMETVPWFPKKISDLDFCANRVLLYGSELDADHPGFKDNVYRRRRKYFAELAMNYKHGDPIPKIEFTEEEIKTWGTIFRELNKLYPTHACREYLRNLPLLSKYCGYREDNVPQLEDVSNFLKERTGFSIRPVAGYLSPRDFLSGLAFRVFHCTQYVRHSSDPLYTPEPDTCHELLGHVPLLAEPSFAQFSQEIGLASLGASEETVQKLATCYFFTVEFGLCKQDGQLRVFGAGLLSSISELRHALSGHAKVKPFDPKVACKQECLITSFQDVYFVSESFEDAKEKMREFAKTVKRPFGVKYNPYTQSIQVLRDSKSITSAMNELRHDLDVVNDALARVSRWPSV
# Summary of the method: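 The tryptophan hydroxylase source was a desalted 40000g supernatant of rat brain stem, with velocities expressed relative to tetrahydrobiopterin.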
# [4] = target: T3, Tyrosine 3-monooxygenase (Bos taurus) (UniProt P17289); assay: Cofactor activity in bovine adrenal medulla tyrosine hydroxylase assay as relative velocity
# T3 sequence (whole entry): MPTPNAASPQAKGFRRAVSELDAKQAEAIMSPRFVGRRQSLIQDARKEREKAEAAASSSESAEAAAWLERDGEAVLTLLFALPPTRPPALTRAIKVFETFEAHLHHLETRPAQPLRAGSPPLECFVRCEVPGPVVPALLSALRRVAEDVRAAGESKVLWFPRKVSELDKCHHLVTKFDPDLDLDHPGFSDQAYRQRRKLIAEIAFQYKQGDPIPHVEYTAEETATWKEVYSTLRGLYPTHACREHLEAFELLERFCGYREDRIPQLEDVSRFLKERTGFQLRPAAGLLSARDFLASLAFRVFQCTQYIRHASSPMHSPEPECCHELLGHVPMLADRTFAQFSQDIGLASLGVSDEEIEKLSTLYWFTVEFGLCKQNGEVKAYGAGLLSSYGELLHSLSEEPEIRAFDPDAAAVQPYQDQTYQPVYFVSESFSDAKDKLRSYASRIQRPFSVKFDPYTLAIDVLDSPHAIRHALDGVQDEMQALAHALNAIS
# Summary of the method: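 Tyrosine hydroxylase was purified from bovine adrenal medulla by partial trypsin digestion, giving a model of the high-affinity form, then ammonium sulfate fractionation. Activity was measured as release of ³H₂O from L-(3,5-³H)tyrosine, with velocities expressed relative to tetrahydrobiopterin.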
# [5] = test system: dihydropteridine reductase; assay: Tested in isolated enzyme assay for its cofactor activity against dihydropteridine reductase expressed as Michaelis-Menten constant
# [6] = target: T1, Phenylalanine-4-hydroxylase (Rattus norvegicus); assay: Tested in isolated enzyme assay for its cofactor activity against phenylalanine hydroxylase (iisolated from rat liver) expressed as relative velocity
# Summary of the method: as §1
Structure (SMILES),Km [1] [µM],Relative velocity [2] [%],Relative velocity [3] [%],Relative velocity [4] [%],Km [5] [µM],Relative velocity [6] [%]
CC1(C)CNc2nc(N)nc(O)c2N1,260,39,40,119,,
CCCCCCCCOCC1CNc2nc(N)nc(O)c2N1 (configuration not stated),,3,32,48,,
CCCOCC1CNc2nc(N)nc(O)c2N1 (configuration not stated),,32,54,92,2,
COCCOCC1CNc2nc(N)nc(O)c2N1 (configuration not stated),,36,,131,,
CC(O)C(O)C1CNc2nc(N)nc(O)c2N1 (configuration not stated),,,100,100,2,100
CC(C)(C)OCC1CNc2nc(N)nc(O)c2N1 (configuration not stated),,4,,130,5,
CCCCOCC1CNc2nc(N)nc(O)c2N1 (configuration not stated),,22,52,135,3,
CC(C)OCC1CNc2nc(N)nc(O)c2N1 (configuration not stated),,15,44,137,4,
CCOCC1CNc2nc(N)nc(O)c2N1 (configuration not stated),,,85,154,6,155
CCCCCOCC1CNc2nc(N)nc(O)c2N1 (configuration not stated),,,,85,,
CC(C)COCC1CNc2nc(N)nc(O)c2N1 (configuration not stated),,,,110,,
CC1CNc2nc(N)[nH]c(=O)c2N1 (configuration not stated),,,154,154,13,238
COCC1CNc2nc(N)nc(O)c2N1 (configuration not stated),,,65,126,9,138
